Experimental data from ChEMBL document CHEMBL1142436, “Design and synthesis of 4-substituted indolo[3,2-e][1,2,3]triazolo[1,5-a]pyrimidine derivatives with antitumor activity” (2008).

What was measured:
Assay type in all cases: functional
LOX IMVI = test: Growth inhibition of human LOXIMVI cells after 48 hrs; conditions: for TGI: read-out: pTGI (converted)
How it was run: (§1)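 NCI ~60-line screen. Cells were grown in RPMI 1640 with 5% FBS and 2 mM L-glutamine and plated at 5000–40000 cells/well. After a 24 h preincubation, five drug concentrations from DMSO stocks were added for 48 h at 37 °C. Cells were TCA-fixed, stained with SRB and read at 515 nm. GI50 was taken from time-zero and control absorbances and reported as pGI50.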

HCT-15 = test: Growth inhibition of human HCT15 cells after 48 hrs; conditions: HCT-15, 48 h; for TGI: read-out: pTGI; how it was run: as §1
K562 = test: Growth inhibition of human K562 cells after 48 hrs; conditions: K562, 48 h; for TGI: read-out: pTGI (converted); how it was run: as §1
SN12C = test: Growth inhibition of human SN12C cells after 48 hrs; conditions: for TGI: read-out: pTGI (converted)
How it was run: (§2)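 NCI 60-line screen: cells in RPMI 1640 with 5% FBS and 2 mM L-glutamine, plated at 5000–40000 cells/well, grown 24 h (37 °C, 5% CO₂), then exposed to five 10-fold or ½-log dilutions (DMSO stock) for 48 h. Fixed with TCA (final 10% for adherent cells, 16% for suspension cells), then SRB stained with absorbance at 515 nm. GI50 from percentage growth relative to time-zero and control wells.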

OVCAR-5 = test: Growth inhibition of human OVCAR5 cells after 48 hrs; conditions: OVCAR-5, 48 h; for TGI: read-out: pTGI (converted); how it was run: as §1
PC-3 = test: Growth inhibition of human PC3 cells after 48 hrs; conditions: PC-3, 48 h; for TGI: read-out: pTGI (converted); how it was run: as §1
CAKI-1 = test: Growth inhibition of human CAKI1 cells after 48 hrs; conditions: CAKI-1, 48 h; for TGI: read-out: pTGI (converted); how it was run: as §1
SF-295 = test: Growth inhibition of human SF295 cells after 48 hrs; conditions: SF-295, 48 h; for TGI: read-out: pTGI (converted); how it was run: as §1
SK-MEL-2 = test: Growth inhibition of human SK-MEL2 cells after 48 hrs; conditions: SK-MEL-2, 48 h; for TGI: read-out: pTGI (converted); how it was run: as §1
HOP-92 = test: Growth inhibition of human HOP92 cells after 48 hrs; conditions: HOP-92, 48 h; for TGI: read-out: pTGI (converted); how it was run: as §1
SR = test: Growth inhibition of human SR cells after 48 hrs; how it was run: as §2
SK-OV-3 = test: Growth inhibition of human SKOV3 cells after 48 hrs; conditions: SK-OV-3, 48 h; for TGI: read-out: pTGI (converted); how it was run: as §2
NCI-H226 = test: Growth inhibition of human NCI-H226 cells after 48 hrs; conditions: NCI-H226, 48 h; for CC50: read-out: Log LC50 (the source's name) (converted); for TGI: read-out: pTGI; how it was run: as §1
UO-31 = test: Growth inhibition of human UO31 cells after 48 hrs; conditions: UO-31, 48 h; for TGI: read-out: pTGI (converted); how it was run: as §2
HT-29 = test: Growth inhibition of human HT29 cells after 48 hrs; conditions: HT-29, 48 h; for TGI: read-out: pTGI (converted); how it was run: as §1
HL-60 = test: Growth inhibition of human HL60 cells after 48 hrs; conditions: HL-60, 48 h; for TGI: read-out: pTGI (converted); how it was run: as §1
MDA-MB-231 = test: Growth inhibition of human MDA-MB-231 cells after 48 hrs; conditions: MDA-MB-231, 48 h; for TGI: read-out: pTGI (converted); how it was run: as §1
786-0 = test: Growth inhibition of human 786-0 cells after 48 hrs; conditions: 786-0, 48 h; for TGI: read-out: pTGI (converted); how it was run: as §1
UACC-62 = test: Growth inhibition of human UACC62 cells after 48 hrs; conditions: UACC-62, 48 h; for TGI: read-out: pTGI (converted); how it was run: as §2
MDA-MB-435 = test: Growth inhibition of human MDA-MB435 cells after 48 hrs; conditions: MDA-MB-435, 48 h; for TGI: read-out: pTGI (converted); how it was run: as §1
UACC-257 = test: Growth inhibition of human UACC257 cells after 48 hrs; conditions: UACC-257, 48 h; for TGI: read-out: pTGI (converted); how it was run: as §2
A549 = test: Growth inhibition of human A549 cells after 48 hrs; conditions: A549, 48 h; for CC50: read-out: Log LC50 (the source's name) (converted); for TGI: read-out: pTGI (converted); how it was run: as §1
NCI/ADR-RES = test: Growth inhibition of human NCI/ADR-RES cells after 48 hrs; conditions: for TGI: read-out: pTGI (converted); how it was run: as §1
TK-10 = test: Growth inhibition of human TK10 cells after 48 hrs; conditions: TK-10, 48 h; for TGI: read-out: pTGI (converted); how it was run: as §2

SMILES: Cn1c2ccccc2c2c(=O)n(CCCC(=O)NCCc3c[nH]cn3)c3c(-c4ccccc4)nnn3c21
- GI50 (LOX IMVI): 11.2 µM
- LC50 (lethal concentration, 50% cell kill) (LOX IMVI): 46.8 µM
- TGI (LOX IMVI): 22.9 µM
- GI50 (HCT-15): 14.5 µM
- LC50 (HCT-15): > 50.1 µM
- TGI (HCT-15): 43.7 µM
- GI50 (K562): 8.91 µM
- LC50 (K562): > 50.1 µM
- TGI (K562): 26.9 µM
- GI50 (SN12C): 8.71 µM
- LC50 (SN12C): 39.8 µM
- TGI (SN12C): 18.6 µM
- GI50 (OVCAR-5): 11 µM
- LC50 (concentration killing 50% of cells) (OVCAR-5): 38 µM
- TGI (OVCAR-5): 20.4 µM
- GI50 (PC-3): 8.91 µM
- LC50 (PC-3): 44.7 µM
- TGI (PC-3): 20 µM
- GI50 (CAKI-1): 12 µM
- LC50 (concentration killing 50% of cells) (CAKI-1): > 50.1 µM
- TGI (CAKI-1): 33.1 µM
- GI50 (SF-295): 9.12 µM
- LC50 (SF-295): 34.7 µM
- TGI (SF-295): 17.8 µM
- GI50 (SK-MEL-2): 10.2 µM
- LC50 (SK-MEL-2): 42.7 µM
- TGI (SK-MEL-2): 20.9 µM
- GI50 (HOP-92): 1.35 µM
- LC50 (HOP-92): 44.7 µM
- TGI (HOP-92): 5.5 µM
- GI50 (SR): 4.07 µM
- LC50 (SR): > 50.1 µM
- TGI (SR; read-out: pTGI (converted)): > 50.1 µM
- GI50 (SK-OV-3): 10.2 µM
- LC50 (SK-OV-3): 33.9 µM
- TGI (SK-OV-3): 18.6 µM
- GI50 (NCI-H226): > 50.1 µM
- CC50 (NCI-H226): > 50.1 µM
- TGI (NCI-H226): > 50.1 µM
- GI50 (UO-31): 7.41 µM
- LC50 (UO-31): 29.5 µM
- TGI (UO-31): 14.8 µM
- GI50 (HT-29): 8.51 µM
- LC50 (concentration killing 50% of cells) (HT-29): 37.2 µM
- TGI (HT-29): 17.8 µM
- GI50 (HL-60): 11.7 µM
- LC50 (HL-60): > 50.1 µM
- TGI (HL-60): 28.2 µM
- GI50 (MDA-MB-231): 9.33 µM
- LC50 (concentration killing 50% of cells) (MDA-MB-231): 37.2 µM
- TGI (MDA-MB-231): 18.6 µM
- GI50 (786-0): 2.19 µM
- LC50 (786-0): 26.9 µM
- TGI (786-0): 8.13 µM
- GI50 (UACC-62): 9.77 µM
- LC50 (UACC-62): 31.6 µM
- TGI (UACC-62): 17.8 µM
- GI50 (MDA-MB-435): 10.2 µM
- LC50 (MDA-MB-435): 39.8 µM
- TGI (MDA-MB-435): 20 µM
- GI50 (UACC-257): 12 µM
- LC50 (UACC-257): 38.9 µM
- TGI (UACC-257): 21.4 µM
- GI50 (A549): 12.9 µM
- CC50 (A549): 45.7 µM
- TGI (A549): 24 µM
- GI50 (NCI/ADR-RES): > 50.1 µM
- LC50 (concentration killing 50% of cells) (NCI/ADR-RES): > 50.1 µM
- TGI (NCI/ADR-RES): > 50.1 µM
- GI50 (TK-10): 4.79 µM
- LC50 (TK-10): 26.9 µM
- TGI (TK-10): 11.5 µM

SMILES: CCOC(=O)CNC(=O)CCCn1c(=O)c2c3ccccc3n(C)c2n2nnc(-c3ccccc3)c12
- GI50 (LOX IMVI): 25.1 µM
- LC50 (lethal concentration, 50% cell kill) (LOX IMVI): > 50.1 µM
- TGI (LOX IMVI): > 50.1 µM
- GI50 (HCT-15): > 50.1 µM
- LC50 (HCT-15): > 50.1 µM
- TGI (HCT-15): > 50.1 µM
- GI50 (K562): 4.68 µM
- LC50 (K562): > 50.1 µM
- TGI (K562): > 50.1 µM
- GI50 (SN12C): > 50.1 µM
- LC50 (SN12C): > 50.1 µM
- TGI (SN12C): > 50.1 µM
- GI50 (OVCAR-5): 27.5 µM
- LC50 (concentration killing 50% of cells) (OVCAR-5): > 50.1 µM
- TGI (OVCAR-5): > 50.1 µM
- GI50 (PC-3): 8.51 µM
- LC50 (PC-3): > 50.1 µM
- TGI (PC-3): > 50.1 µM
- GI50 (CAKI-1): 8.32 µM
- LC50 (concentration killing 50% of cells) (CAKI-1): 47.9 µM
- TGI (CAKI-1): 20 µM
- GI50 (SF-295): 4.79 µM
- LC50 (SF-295): > 50.1 µM
- TGI (SF-295): 17.4 µM
- GI50 (SK-MEL-2): 9.55 µM
- LC50 (SK-MEL-2): > 50.1 µM
- TGI (SK-MEL-2): 28.8 µM
- GI50 (HOP-92): > 50.1 µM
- LC50 (HOP-92): 3.63 µM
- TGI (HOP-92): 14.8 µM
- GI50 (SK-OV-3): 6.76 µM
- LC50 (SK-OV-3): > 50.1 µM
- TGI (SK-OV-3): 43.7 µM
- GI50 (NCI-H226): 25.1 µM
- CC50 (NCI-H226): > 50.1 µM
- TGI (NCI-H226): > 50.1 µM
- GI50 (UO-31): 47.9 µM
- LC50 (UO-31): > 50.1 µM
- TGI (UO-31): > 50.1 µM
- GI50 (HT-29): > 50.1 µM
- LC50 (concentration killing 50% of cells) (HT-29): > 50.1 µM
- TGI (HT-29): > 50.1 µM
- GI50 (HL-60): 20.4 µM
- LC50 (HL-60): > 50.1 µM
- TGI (HL-60): > 50.1 µM
- GI50 (MDA-MB-231): 14.8 µM
- LC50 (concentration killing 50% of cells) (MDA-MB-231): > 50.1 µM
- TGI (MDA-MB-231): 30.9 µM
- GI50 (786-0): 5.13 µM
- LC50 (786-0): > 50.1 µM
- TGI (786-0): 17.4 µM
- GI50 (UACC-62): 7.24 µM
- LC50 (UACC-62): > 50.1 µM
- TGI (UACC-62): 21.9 µM
- GI50 (MDA-MB-435): > 50.1 µM
- LC50 (MDA-MB-435): 39.8 µM
- TGI (MDA-MB-435): 20 µM
- GI50 (UACC-257): > 50.1 µM
- LC50 (UACC-257): > 50.1 µM
- TGI (UACC-257): > 50.1 µM
- GI50 (A549): 33.1 µM
- CC50 (A549): > 50.1 µM
- TGI (A549): > 50.1 µM
- GI50 (NCI/ADR-RES): > 50.1 µM
- LC50 (concentration killing 50% of cells) (NCI/ADR-RES): > 50.1 µM
- TGI (NCI/ADR-RES): > 50.1 µM
- GI50 (TK-10): 8.71 µM
- LC50 (TK-10): > 50.1 µM
- TGI (TK-10): 20.9 µM
